# In the library only some 1.9% were active in any assay of this set; here they are far more common.
# NR2E3 ag-1 – human photoreceptor-specific nuclear receptor agonism. Q9Y5X4. CHO-S Gal4-NCOR/VP16-NR2E3 two-hybrid, luciferase. inhibition of corepressor binding, % at 3.98 µM. 360,000 compounds, 0.35% hits;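 active means inhibition above the mean of all tested compounds plus 3 SD, cut at about 70% in these data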;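 further: 0% = DMSO with NR2E3 transfected cells and 100% = cells lacking NR2E3 construct; higher means lower luciferase signal from less NR2E3 corepressor binding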
# SKN-1 inh – C. elegans SKN-1 inhibition; C. elegans VP596 Pgst-4::GFP/RFP ratio, acrylamide-induced, 24 h; inhibition, % at 21.8 µM; 360,000 compounds, 0.49% hits;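 active means interference check ratio from 0.5 to 1.5 plus GFP to RFP signal ratio inhibition reaching or exceeding a fixed threshold, cut at about 30% in these data, passing the limit was not always enough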
# PG9 Ab binder – PG9 antibody binding by small molecule; TR-FRET gp120-PG9 antibody binding; inhibition, % at 6.7 µM; 360,000 compounds, 0.43% hits; AID 624416; in the data active means inhibition above about 8.5%
# NR2E3 ag-2 – activates human photoreceptor nuclear receptor NR2E3; AID 2300; GST-NR2E3/biotin-RetCOR TR-FRET, 1536-well; inhibition of corepressor binding, % at 4.78 µM; 320,000 compounds, 0.12% hits;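 active means percent inhibition above the cutoff of mean plus 3 SD of all tested compounds, set per screening campaign, cut at about 20% in these data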;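 further: 0% = DMSO wells and 100% = biotin wells as full block of FRET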
#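 Material – GST-tagged NR2E3 plus biotinylated RetCOR corepressor · Quantity – NR2E3 fusion 1.35 nM · Times – 5 h incubation at 4 °C · Medium – pH 7.5 Tris-based buffer · Technique – TR-FRET, Eu(K)-anti-GST donor, streptavidin-D2 acceptor, ex 340, em 617/671 nm · Benchmarks – high control biotin, low control 0.6% DMSO · Format – 1536-well plates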
# NR1D1 modulator – modulates human Rev-erb alpha binding to DNA; P20393; Rev-erbα–FITC-DNA binding, fluorescence polarization, 90 min; activity, % at 10 µM; 370,000 compounds, 0.79% hits;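 active means activity above about 14%, limit read from the data; passing the limit was not always enough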;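 further: 0% = DMSO wells with 35 nM protein and 100% = DMSO wells with 750 nM protein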
# Target sequence (P20393 whole entry, looked up): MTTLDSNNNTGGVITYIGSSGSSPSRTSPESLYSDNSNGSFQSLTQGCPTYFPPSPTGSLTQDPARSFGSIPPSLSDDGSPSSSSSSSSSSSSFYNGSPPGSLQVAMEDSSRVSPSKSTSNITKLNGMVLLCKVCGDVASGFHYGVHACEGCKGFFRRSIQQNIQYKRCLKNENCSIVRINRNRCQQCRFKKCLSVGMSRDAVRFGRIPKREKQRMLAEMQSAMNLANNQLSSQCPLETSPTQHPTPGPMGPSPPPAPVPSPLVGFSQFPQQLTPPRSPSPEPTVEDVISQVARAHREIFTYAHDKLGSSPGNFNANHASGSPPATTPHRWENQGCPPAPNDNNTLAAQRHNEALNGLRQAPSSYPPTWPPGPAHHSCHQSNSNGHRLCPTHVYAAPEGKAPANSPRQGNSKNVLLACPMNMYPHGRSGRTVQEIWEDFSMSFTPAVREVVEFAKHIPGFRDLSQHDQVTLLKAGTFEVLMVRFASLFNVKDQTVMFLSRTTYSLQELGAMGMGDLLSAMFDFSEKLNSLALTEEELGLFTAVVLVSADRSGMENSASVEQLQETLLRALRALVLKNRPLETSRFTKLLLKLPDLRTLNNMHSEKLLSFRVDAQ
# MT1-MMP act inh – inhibitors of human MT1-MMP activation; AID 651647; 360,000 compounds, 0.061% hits; HT1080 RFP-PRO-GFP cells, GFP/RFP ratio fluorescence, overnight; percent of plate control window, DMSO zero; P50281; GFP/RFP ratio change, % at 20 µM;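 active means GFP/RFP ratio change of at least 30% with cell ATP level not reduced by more than half and red fluorescence within 50% of control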
#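 Compound: 20 µM single dose, 1% DMSO / System: HT1080 RFP-PRO-GFP cells / Controls: DMSO and RFP-L50D-GFP cell wells / Read-out basis: GFP/RFP fluorescence ratio / Schedule: overnight compound exposure at 37 °C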
# An asterisk follows results filed as active; . = not tested or not shown.
SMILES,NR2E3 ag-1,SKN-1 inh,PG9 Ab binder,NR2E3 ag-2,NR1D1 modulator,MT1-MMP act inh
CC(O)CC(=O)O (stereo not given),-21,41*,-1,-2,-1,2
COc1ccc(N2CCN(C(=O)CS(=O)Cc3nc(-c4ccc(OC)c(OC)c4)oc3C)CC2)cc1 (stereo not given),-24,15,0,0,1,0
COC(=O)[C@]12C[C@H](CC(=O)NCCCCc3ccccc3)C(=O)N(Cc3ccc4c(c3)OCO4)C1=C[C@H](COCc1ccccc1)O[C@@H]2C,.,.,2,.,1,.
O=c1oc2ccccc2cc1-c1ccc(O)cc1,-42,12,-1,-2,5,5
O=C(C=Cc1ccco1)c1ccc2ccccc2c1,-81,63*,-2,.,-19,-10
Cc1cc(NCCCCCCCNc2cc(C)nc3cc([N+](=O)[O-])ccc23)c2ccc([N+](=O)[O-])cc2n1,21,-2,13*,.,-4,-53
COC(=O)C1=C(N)Oc2cc(C)n(CC3CCCO3)c(=O)c2C1c1ccc(Cl)c(Cl)c1 (stereo not given),-6,33*,-2,3,-6,3
COc1ccc2c(c1OC)C(=O)OC2Nc1nc(-c2ccc(-c3ccccc3)cc2)cs1 (stereo not given),-103,65*,-1,2,4,-11
Cc1cccn2c(=O)c(/C=C3\SC(=S)NC3=O)c(NCCCN3CCOCC3)nc12,-26,52*,-7,-1,2,-54
CCOC(=O)C1=CCN(S(C)(=O)=O)C1c1ccc(Cl)cc1 (stereo not given),.,.,2,.,9,.
Cn1ncc2c(NCCc3ccccc3)nc(Cl)nc21,0,35*,0,.,6,1
COc1cc(C=c2c3ccccc3n3c2cc(-c2ccccc2)[n+]3C)cc(OC)c1OC,-42,70,-4,.,-1,58
COC(=O)c1ccc(N2C(c3cc(OC)cc(OC)c3)=Cc3ccc(-c4ccc(C(N)=O)cc4)cc3C2CC(=O)C2CC2)cc1 (stereo not given),-22,4,3,.,1,-8
CCc1ccc2c(c1)NC(=O)C2(C)Cc1ccccc1Cl (stereo not given),8,11,1,.,-2,-5
O=[N+]([O-])c1cccc(-c2csc(Nc3ccccc3)n2)c1,-22,35*,-2,2,-2,-1
NC(=O)CC(NC(=O)Cc1cccc2ccccc12)c1ccc(N2CCC(N3CCCCC3)CC2)c([N+](=O)[O-])c1 (stereo not given),14,46*,-1,1,3,5
C=CCN=C1NC(c2cccc(F)c2)C(C(=O)OC)=C(C)N1C (stereo not given),.,.,1,.,6,.
O=[N+]([O-])c1cc(S(=O)(=O)N2CCCC2)ccc1N/N=C/c1cccs1,13,36*,0,1,3,9
O=C(CSc1nc2ccccc2o1)c1ccc2c(c1)OCCO2,-13,37*,1,1,-1,1
O=C(Nc1nc(-c2ccccc2)cs1)c1ccccc1F,-168,53*,1,5,-2,-1
Cc1ccccc1CNC(=O)c1ccc2sc([C@H]3C[C@H](O)[C@@H](CO)O3)nc2c1,-22,39*,0,.,-4,2
O=c1c2cc(-c3ccccc3)sc2ncn1/N=C/c1ccco1,-50,44*,2,3,2,-2
O=c1c2cc3c(cc2[nH]c(=S)n1Cc1ccco1)OCO3,8,40*,-1,0,-13,-2
CCOC(=O)Cn1cc(CN2C(C(=O)OC)CN(Cc3ccc(C)cc3)CCS2(=O)=O)nn1 (stereo not given),.,.,.,.,-4,.
N/C(=N\OC(=O)c1ccco1)c1ccccc1,-67,12,-2,-1,3,0
C=CCN1C=C/C(=C\C=C(C#N)C#N)c2ccccc21,-5,35*,-6,0,-28,14
